Measurements as given in ChEMBL document CHEMBL1159323, “Lignanamides and nonalkaloidal components of Hyoscyamus niger seeds” (J Nat Prod, 2002).

The molecules below were run on LNCaP (assay: Cytotoxicity against human LNCAP cells after 48 hrs by MTT assay).
Type: functional, cell-based
Summary of the method: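 LNCaP cells (ATCC CRL1740) grown in RPMI with 10% FBS, streptomycin and penicillin at 37 °C, 5% CO2. Seeded 2 × 10^5 cells/well and exposed to a range of compound concentrations for 48 h at 37 °C. MTT was then added for 4 h at 37 °C. Formazan was dissolved in DMSO and absorbance read at 540 nm. IC50 derived; run in triplicate.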

First: COc1cc(/C=C(C(=O)NCCc2ccc(O)cc2)/C(=C/c2ccc(O)c(OC)c2)C(=O)NCCc2ccc(O)cc2)ccc1O [HYOSCYAMIDE]
Second: COc1cc(/C=C(C(=O)NCCc2ccc(O)cc2)\C(=C/c2ccc(O)c(OC)c2)C(=O)NCCc2ccc(O)cc2)ccc1O [CANNABISIN G]
The IC50 of the first is higher: greater than 100 µM for the first, 76 µM for the second.

`CCCCC/C=C\C/C=C\CCCCCCCC(=O)OCC(O)COC(=O)CCCCCCCCCCCCCCCCCC` (stereo unspecified) and `CCCCC/C=C\C/C=C/CCCCCCCC(=O)OCC(O)COC(=O)CCCCCCC/C=C\CCCCCCCC` (stereo unspecified) cannot be ordered by IC50: greater than 100 µM for the first, greater than 100 µM for the second.

Going from `COc1cc([C@@H]2Oc3c(OC)cc(/C=C/C(=O)NCCc4ccc(O)cc4)cc3[C@H]2C(=O)NCCc2ccc(O)cc2)ccc1O` [GROSSAMIDE] to `COc1cc([C@@H]2c3cc(O)c(OC)cc3C=C(C(=O)NCCc3ccc(O)cc3)[C@H]2C(=O)NCCc2ccc(O)cc2)ccc1O` [CANNABISIN D], the IC50 rises from 33 µM to 81 µM (2.5-fold).

`CCCCCCCCCCCCCCCCCC(=O)OCC(O)CO` (stereo unspecified) [GLYCERYL MONOSTEARATE] and `CCCCC/C=C\C/C=C\CCCCCCCC(=O)OCC(O)CO` (stereo unspecified) cannot be ordered by IC50: greater than 100 µM for the first, greater than 100 µM for the second.

`CCCCC/C=C\C/C=C\CCCCCCCC(=O)OC(CO)COC(=O)CCCCCCC/C=C/C/C=C/CCCCC` (stereo unspecified) and `COc1cc(/C=C/C(=O)OCCCCCCCCCCCCCCCCCCCCCCCCOC(=O)/C=C/c2ccc(O)c(OC)c2)ccc1O` cannot be ordered by IC50: greater than 100 µM for the first, greater than 100 µM for the second.

`COc1cc(/C=C/C(=O)NCCc2ccc(O)cc2)ccc1O` [N-TRANS-FERULOYL TYRAMINE] showed an IC50 greater than 100 µM.
